Test results: ChEMBL document CHEMBL3414468, “N-benzoyl-1,5-benzothiazepine and its S-oxide as vasopressin receptor ligands: insight into the active stereochemistry around the seven-membered ring” (J Med Chem, 2015)
Where “and” joins values, the source holds several entries; their conditions need not be identical. Equal values may be shown once.

Columns and labels:
Vasopressin V1a receptor [1] = target: T1, Vasopressin V1a receptor (Homo sapiens, UniProt P37288); test: Displacement of [3H]-(Arg8)-vasopressin from human vasopressin V1a receptor transfected in CHO cell membranes
In short: (§1)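 Competition binding of [3H](Arg8)-vasopressin to human V1a or V2 receptors. Ki is reported as the mean of duplicate measurements. Where no Ki was given, percent inhibition of radioligand binding was read at 10 μM test compound.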
Target sequence in this assay (P37288 whole entry): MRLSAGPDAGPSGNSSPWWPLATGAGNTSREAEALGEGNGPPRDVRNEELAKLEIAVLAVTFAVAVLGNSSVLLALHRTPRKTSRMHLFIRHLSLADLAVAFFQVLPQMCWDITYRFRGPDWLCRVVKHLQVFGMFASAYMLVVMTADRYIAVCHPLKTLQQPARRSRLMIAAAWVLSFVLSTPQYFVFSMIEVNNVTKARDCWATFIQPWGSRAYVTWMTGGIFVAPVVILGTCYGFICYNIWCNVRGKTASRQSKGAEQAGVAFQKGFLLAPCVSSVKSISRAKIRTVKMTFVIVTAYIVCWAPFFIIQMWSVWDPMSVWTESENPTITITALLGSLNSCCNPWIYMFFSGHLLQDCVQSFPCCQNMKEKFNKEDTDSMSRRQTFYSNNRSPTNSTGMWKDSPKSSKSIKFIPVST

Vasopressin V2 receptor [2] = target: T2, Vasopressin V2 receptor (Homo sapiens, UniProt P30518); test: Displacement of [3H]-(Arg8)-vasopressin from human vasopressin V2 receptor transfected in CHO cell membranes; in short: as §1
T2 sequence (P30518 whole entry): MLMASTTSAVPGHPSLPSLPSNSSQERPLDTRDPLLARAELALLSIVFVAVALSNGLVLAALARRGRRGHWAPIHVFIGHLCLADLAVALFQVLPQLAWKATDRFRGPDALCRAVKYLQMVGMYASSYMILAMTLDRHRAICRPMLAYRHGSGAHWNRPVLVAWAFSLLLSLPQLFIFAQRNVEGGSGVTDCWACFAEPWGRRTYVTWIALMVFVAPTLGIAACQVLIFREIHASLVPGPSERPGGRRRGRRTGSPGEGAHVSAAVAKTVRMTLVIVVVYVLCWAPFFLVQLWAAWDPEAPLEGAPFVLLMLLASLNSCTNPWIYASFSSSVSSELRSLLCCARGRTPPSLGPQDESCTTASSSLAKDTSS

Vasopressin V2 receptor [3] = target: T2, Vasopressin V2 receptor; test: Displacement of [3H]-(Arg8)-vasopressin from human vasopressin V2 receptor transfected in CHO cell membranes at 10 uM relative to control; in short: as §1
Vasopressin V1a receptor [4] = target: T1, Vasopressin V1a receptor; test: Displacement of [3H]-(Arg8)-vasopressin from human vasopressin V1a receptor transfected in CHO cell membranes at 10 uM relative to control; in short: as §1
Target sequence in this assay (P37288 whole entry, looked up): as the sequence (P37288 whole entry) above

| SMILES | Ki (Vasopressin V1a receptor [1]) | Ki (Vasopressin V2 receptor [2]) | inhibition (Vasopressin V2 receptor [3]) [%] | inhibition (Vasopressin V1a receptor [4]) [%] |
| --- | --- | --- | --- | --- |
| Cc1ccccc1C(=O)Nc1ccc(C(=O)N2CCCSc3ccccc32)cc1 | 68 nM | 21 nM | – | – |
| Cc1ccccc1C(=O)Nc1ccc(C(=O)N2CCCSc3cccc(C)c32)cc1 | 37 nM and 19 nM and 147 nM | 360 nM and 184 nM and 1800 nM | – | – |
| Cc1ccccc1C(=O)Nc1ccc(C(=O)N2CCCSc3c(C)cccc32)cc1 | 48 nM | 880 nM | – | – |
| Cc1ccccc1C(=O)Nc1ccc(C(=O)N2CCCN(C)c3cccc(C)c32)cc1 | 5.9 nM and 4.4 nM and 13 nM | 130 nM and 98 nM and 310 nM | – | – |
| Cc1ccccc1C(=O)Nc1ccc(C(=O)N2CCC[S+]([O-])c3ccccc32)cc1 (racemic) | 910 nM | 870 nM | – | – |
| Cc1ccccc1C(=O)Nc1ccc(C(=O)N2CCC[S+]([O-])c3c(C)cccc32)cc1 (racemic) | 870 nM | – | 34 | – |
| Cc1ccccc1C(=O)Nc1ccc(C(=O)N2CCC[S@@+]([O-])c3cccc(C)c32)cc1 (racemic) | – | – | 22 | 55 |
| Cc1ccccc1C(=O)Nc1ccc(C(=O)N2CCC[S@@+]([O-])c3ccccc32)cc1 (stereo in doubt; (+)) [listing 1 of 2 here] | – | 1240 nM | – | – |
| Cc1ccccc1C(=O)Nc1ccc(C(=O)N2CCC[S@@+]([O-])c3c(C)cccc32)cc1 (stereo in doubt; (+)) [listing 1 of 2 here] | 660 nM | – | – | – |
| Cc1ccccc1C(=O)Nc1ccc(C(=O)N2CCC[S@@+]([O-])c3c(C)cccc32)cc1 (stereo in doubt; (+)) [listing 2 of 2 here] | – | – | 48 | – |
| Cc1ccccc1C(=O)Nc1ccc(C(=O)N2CCC[S@@+]([O-])c3ccccc32)cc1 (stereo in doubt; (+)) [listing 2 of 2 here] | – | – | – | 57 |
| Cc1ccccc1C(=O)Nc1ccc(C(=O)N2CCC[S@@+]([O-])c3ccccc32)cc1 (stereo in doubt; (-)) | 550 nM | 820 nM | – | – |
| Cc1ccccc1C(=O)Nc1ccc(C(=O)N2CCC[S@@+]([O-])c3c(C)cccc32)cc1 (stereo in doubt; (-)) | – | – | 0 | 53 |
